Measurements published in ChEMBL document CHEMBL2034884, “Synthesis, in vitro and in silico screening of ethyl 2-(6-substituted benzo[d]thiazol-2-ylamino)-2-oxoacetates as protein-tyrosine phosphatase 1B inhibitors” (Eur J Med Chem, 2012).
One block for each compound: values may come before it. Calls of active or inactive are those of the source. The rule behind the calls is not given here.

Legend:
[1] = test system: Rattus norvegicus; assay: Hypoglycemic activity in normoglycemic Wistar rat at 100 mg/kg, po administered as single dose measured up to 5 hrs post dose; assay type: functional
How it was run: (§1)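 Male Wistar rats (200–250 g), n = 5 per group, given a single oral/intragastric dose suspended in 5% Tween 80. Vehicle controls received 5% Tween 80. Caudal-vein blood was taken at 0, 1, 3, 5 and 7 h and glucose read with a glucose oxidase glucometer. Results are % glycemia change versus 0 h, mean ± S.E.M., ANOVA p < 0.05.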

[2] = target: T1, Tyrosine-protein phosphatase non-receptor type 1 (Homo sapiens) (UniProt P18031); assay: Reversible inhibition of human recombinant GST-tagged PTP1B expressed in Escherichia coli TB1 cells using p-NPP as substrate at 100 uM after 1 hr at 37 degC
T1 sequence (whole entry): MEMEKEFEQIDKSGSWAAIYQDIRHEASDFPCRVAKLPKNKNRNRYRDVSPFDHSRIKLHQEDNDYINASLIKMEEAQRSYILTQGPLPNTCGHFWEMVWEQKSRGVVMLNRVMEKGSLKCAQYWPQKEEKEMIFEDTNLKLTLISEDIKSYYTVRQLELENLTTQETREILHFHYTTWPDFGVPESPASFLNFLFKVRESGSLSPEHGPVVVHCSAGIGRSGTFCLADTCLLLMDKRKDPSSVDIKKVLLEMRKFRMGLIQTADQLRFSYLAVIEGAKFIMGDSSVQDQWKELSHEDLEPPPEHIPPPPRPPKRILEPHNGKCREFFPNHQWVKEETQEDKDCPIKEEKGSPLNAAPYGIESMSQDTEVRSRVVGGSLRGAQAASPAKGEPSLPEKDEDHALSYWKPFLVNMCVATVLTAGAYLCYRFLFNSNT
How it was run: (§2)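 The enzyme, cleaved from GST, was preincubated for 1 h at 4 °C or 37 °C with 100 μM compound or a DMSO control. It was then diluted 400-fold into assay solution, and residual activity was measured at 37 °C with 5 mM p-NPP final, read at 400 nm. Triplicates, mean ± S.E.M.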

[3] = target: T2, Tyrosine-protein phosphatase non-receptor type 1 (Homo sapiens, UniProt P18031); assay: Inhibition of human recombinant GST-tagged PTP1B expressed in Escherichia coli TB1 cells using p-NPP as substrate
T2 sequence (P18031 whole entry): T1 sequence (whole entry)

[4] = test system: Rattus norvegicus; assay: Hypoglycemic activity in glucose fed normoglycemic Wistar rat assessed as decrease in rise of blood glucose at 100 mg/kg, po single dose measured up to 4 hrs post dose by oral glucose tolerance test; assay type: functional; parameters: scale not given: the % may be the effect or the level left
How it was run: (§3)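 Male Wistar rats (200–250 g), fasted 18 h, n = 5 per group. Test agents were given orally as suspensions at the listed doses, with vehicle controls. A 2 g/kg glucose load was given by the same route 10 min later. Tail-tip blood was sampled at 0, 0.5, 1, 2, 3 and 4 h. Glucose was read by the glucose oxidase glucometer method.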

[5] = target: T1, Tyrosine-protein phosphatase non-receptor type 1 (Homo sapiens); assay: Reversible inhibition of human recombinant GST-tagged PTP1B expressed in Escherichia coli TB1 cells using p-NPP as substrate at 100 uM after 1 hr at 4 degC; how it was run: as §2
[6] = target: T1, Tyrosine-protein phosphatase non-receptor type 1 (Homo sapiens); assay: Slow binding inhibition of human recombinant GST-tagged PTP1B expressed in Escherichia coli TB1 cells using p-NPP as substrate
How it was run: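 p-Nitrophenol release from p-NPP by PTP-1B was followed over time at 400 nm at several inhibitor concentrations, at 37 °C, pH 7.0. Progress curves were examined for linearity, with and without 30 min enzyme–inhibitor preincubation before the assay.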

[7] = target: T2, Tyrosine-protein phosphatase non-receptor type 1; assay: Mixed-type inhibition of human recombinant GST-tagged PTP1B expressed in Escherichia coli TB1 cells using p-NPP as substrate by double reciprocal plot analysis
How it was run: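 Thrombin-cleaved, gel-filtered PTP-1B in pH 7.0 β,β-dimethylglutarate/EDTA/DTT buffer at 37 °C. Initial p-NPP hydrolysis rates were measured at eight substrate concentrations (0.5–40 mM) with increasing inhibitor concentrations. p-Nitrophenol was read at 400 nm, and Km/Vmax changes were analysed by double reciprocal plots.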

[8] = test system: Rattus norvegicus; assay: Hypoglycemic activity in glucose-fed normoglycemic Wistar rat assessed as decrease in rise of blood glucose at 4 mg/kg, po single dose measured up to 4 hrs post dose by oral glucose tolerance test; assay type: functional, organism-based; parameters: dose 4 mg/kg; how it was run: as §3
[9] = target: T1, Tyrosine-protein phosphatase non-receptor type 1 (Homo sapiens); assay: Inhibition of human recombinant GST-tagged PTP1B expressed in Escherichia coli TB1 cells using p-NPP as substrate at 40 uM
How it was run: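 PTP-1B was cleaved from GST with thrombin and gel-filtered. Assay: 0.075 M β,β-dimethylglutarate buffer pH 7.0 with 1 mM EDTA and 1 mM DTT, 2.5 mM p-NPP, compound 40 μM final, DMSO control, 37 °C, 0.16 μg enzyme per 1 mL assay. Stopped with KOH; p-nitrophenol read at 400 nm. Residual activity is % of control, four assays, mean ± S.E.M.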

[10] = test system: Rattus norvegicus; assay: Hypoglycemic activity in normoglycemic Wistar rat at 100 mg/kg, po administered as single dose measured up to 3 hrs post dose; assay type: functional; how it was run: as §1
[11] = test system: Rattus norvegicus; assay: Hypoglycemic activity in glucose-fed normoglycemic Wistar rat assessed as decrease in rise of blood glucose at 5 to 10 mg/kg, po single dose measured up to 4 hrs post dose by oral glucose tolerance test; assay type: functional, organism-based; how it was run: as §3
[12] = test system: Rattus norvegicus; assay: Hypoglycemic activity in normoglycemic Wistar rat at 10 mg/kg, po administered as single dose measured up to 3 hrs post dose; assay type: functional, organism-based; parameters: dose 10 mg/kg; how it was run: as §1

inhibition [2]: Active
IC50 [3]: 11 µM
inhibition [5]: Active
inhibition [6]: inactive
Ki [7]: 6.2 µM
SMILES: CCOC(=O)C(=O)Nc1nc2ccc(C)cc2s1
Activity [1]: 26%
Activity [4]: >20%

inhibition [9]: inactive
SMILES: CCOC(=O)C(=O)Nc1nc2ccc(OC)cc2s1

inhibition [9]: inactive
SMILES: CCOC(=O)C(=O)Nc1nc2ccc(OCC)cc2s1

inhibition [9]: inactive
SMILES: CCOC(=O)C(=O)Nc1nc2ccc(N)cc2s1

More lines, now with the values behind:

SMILES: CCOc1cc(CC(=O)N[C@@H](CC(C)C)c2ccccc2N2CCCCC2)ccc1C(=O)O
Activity [8]: Active

SMILES: CCOC(=O)C(=O)Nc1nc2ccccc2s1
inhibition [9]: inactive

SMILES: CCOC(=O)C(=O)Nc1nc2ccc(Cl)cc2s1
inhibition [2]: Active
Activity [10]: 30%
IC50 [3]: 10.1 µM
Activity [4]: >20%
inhibition [5]: Active
inhibition [6]: inactive
Ki [7]: 7.9 µM

SMILES: CCOC(=O)C(=O)Nc1nc2ccc([N+](=O)[O-])cc2s1
inhibition [9]: inactive

SMILES: CCOC(=O)C(=O)Nc1nc2ccc(F)cc2s1
inhibition [2]: Active
IC50 [3]: 8.7 µM
inhibition [5]: Active
inhibition [6]: inactive
Ki [7]: 7.9 µM

SMILES: CCOC(=O)C(=O)Nc1nc2ccc(S(C)(=O)=O)cc2s1
inhibition [9]: inactive

SMILES: COc1ccc(Cl)cc1C(=O)NCCc1ccc(S(=O)(=O)NC(=O)NC2CCCCC2)cc1
Activity [11]: Active
Activity [12]: Active
